# Activity calls are given as the source filed them. The calls are words filed in the database; no cut-off is given here.
# Columns and labels:
# Mus musculus [1] = test: Antinociceptive activity against formalin-induced pain in Kunming mouse assessed as reduction in mean licking and biting time at 80 mg/kg, ip administered 15 mins before fomalin injection measured during second phase of 15 to 45 mins after formalin challenge; assay type: functional; settings: route intraperitoneal
# Cavia porcellus = organism: Cavia porcellus; test: Selectivity ratio of Ki for sigma 2 receptor in Dunkin Hartley guinea pig membrane to Ki for sigma 1 receptor in Dunkin Hartley guinea pig membrane; assay type: cell membranes
# Mus musculus [2] = test: Antinociceptive activity against formalin-induced pain in Kunming mouse assessed as reduction in mean licking and biting time at 80 mg/kg, ip administered 15 mins before fomalin injection measured during first phase of 0 to 5 mins after formalin challenge; assay type: functional; settings: route intraperitoneal
# [3] = molecular target: Sigma non-opioid intracellular receptor 1 (Cavia porcellus, UniProt Q60492); test: Displacement of [3H]-(+)-pentazocine from sigma 1 receptor in Dunkin Hartley guinea pig membrane after 180 mins by liquid scintillation counting analysis; assay type: cell membranes
# [4] = Displacement of [3H]-DTG from sigma 2 receptor in Dunkin Hartley guinea pig membrane after 120 mins by liquid scintillation counting analysis […]; assay type: cell membranes, Cavia porcellus
# [5] = molecular target: Sigma non-opioid intracellular receptor 1 (Homo sapiens, UniProt Q99720); test: Binding affinity to sigma 1 receptor (unknown origin)
# [6] = molecular target: Sigma non-opioid intracellular receptor 1 (Cavia porcellus) (UniProt Q60492); test: Ratio of Ki for sigma 1 receptor in Dunkin Hartley guinea pig membrane in absence of phenytoin to Ki for sigma 1 receptor in Dunkin Hartley guinea pig membrane in presence of phenytoin; assay type: cell membranes
# Mus musculus [7] = test: Antinociceptive activity in Kunming mouse assessed as reduction in formalin-induced pain behaviour at 80 mg/kg, ip administered 15 mins before fomalin injection measured during second phase of 15 to 45 mins after formalin challenge; assay type: functional
# Outline: (§1)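 Kunming mice (20 ± 2.0 g), 10–12 per group, dosed i.p. in 30% PEG 400 (10 mL/kg) 15 min before intraplantar formalin. Paw licking/biting time was scored in phase I (0–5 min) and phase II (15–45 min). Antinociception (%) = (vehicle licking time − drug licking time)/vehicle licking time × 100. Two-way ANOVA with Newman-Keuls test.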
# Mus musculus [8] = test: Antinociceptive activity in ip dosed Kunming mouse assessed as reduction in formalin-induced pain behaviour administered 15 mins before fomalin injection measured during first phase of 0 to 5 mins after formalin challenge; assay type: functional; outline: as §1
# Mus musculus [9] = test: Antinociceptive activity in ip dosed Kunming mouse assessed as reduction in formalin-induced pain behaviour administered 15 mins before fomalin injection measured during second phase of 15 to 45 mins after formalin challenge; assay type: functional; outline: as §1
# Mus musculus [10] = test: Antinociceptive activity in Kunming mouse assessed as reduction in formalin-induced pain behaviour at 40 mg/kg, ip administered 15 mins before fomalin injection measured during first phase of 0 to 5 mins after formalin challenge; assay type: functional; outline: as §1
# Mus musculus [11] = test: Antinociceptive activity in Kunming mouse assessed as reduction in formalin-induced pain behaviour at 40 mg/kg, ip administered 15 mins before fomalin injection measured during second phase of 15 to 45 mins after formalin challenge; assay type: functional; outline: as §1
# Mus musculus [12] = test: Antinociceptive activity in Kunming mouse assessed as reduction in formalin-induced pain behaviour at 160 mg/kg, ip administered 15 mins before fomalin injection measured during second phase of 15 to 45 mins after formalin challenge; assay type: functional; outline: as §1
# Mus musculus [13] = test: Antinociceptive activity in Kunming mouse assessed as reduction in formalin-induced pain behaviour at 80 mg/kg, ip administered 15 mins before fomalin injection measured during first phase of 0 to 5 mins after formalin challenge; assay type: functional; outline: as §1
# Mus musculus [14] = test: Antinociceptive activity in Kunming mouse assessed as reduction in formalin-induced pain behaviour at 160 mg/kg, ip administered 15 mins before fomalin injection measured during first phase of 0 to 5 mins after formalin challenge; assay type: functional; outline: as §1
# Chain of Sigma non-opioid intracellular receptor 1 (Cavia porcellus, UniProt Q60492) (Q60492 whole entry): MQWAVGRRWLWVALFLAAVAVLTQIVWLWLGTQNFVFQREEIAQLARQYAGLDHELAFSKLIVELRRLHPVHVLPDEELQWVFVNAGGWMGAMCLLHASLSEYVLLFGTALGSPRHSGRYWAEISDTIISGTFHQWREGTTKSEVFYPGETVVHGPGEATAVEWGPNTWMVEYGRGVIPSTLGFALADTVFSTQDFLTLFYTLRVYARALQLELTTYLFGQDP
# Chain of Sigma non-opioid intracellular receptor 1 (Cavia porcellus) (Q60492 whole entry): as above
# Chain of Sigma non-opioid intracellular receptor 1 (Homo sapiens, UniProt Q99720) (Q99720 whole entry): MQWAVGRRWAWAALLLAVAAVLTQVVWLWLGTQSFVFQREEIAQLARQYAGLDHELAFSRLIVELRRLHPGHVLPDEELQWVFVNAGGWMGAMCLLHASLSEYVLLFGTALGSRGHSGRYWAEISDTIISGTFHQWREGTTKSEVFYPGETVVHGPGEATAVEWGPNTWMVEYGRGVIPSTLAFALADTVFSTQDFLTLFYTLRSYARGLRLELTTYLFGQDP
Ratio Ki (Cavia porcellus),Ki [3] [nM],Ki [4] [nM],Structure (SMILES),other results
,,,COc1cccc2c1CCC(=O)N2CCCN1CCN(c2cccc(Cl)c2)CC1,IC50 [5]: 47 nM
507,1.49,755,Cc1ccc(CN2C(=O)CCc3ccc(OCCCN4CCC(C)CC4)cc32)cc1,
,852,> 2000,O=C1CCc2cc(OCCCCCCN3CCOCC3)ccc2N1Cc1ccccc1,
2.4,40.2,98.1,O=C1CCc2cc(OCCCN3CCOCC3)ccc2N1CCc1ccccc1,
488,1.69,825,Cc1ccc(CN2C(=O)CCc3ccc(OCCCN4CCCCC4)cc32)cc1,
,682,2000,O=C1CCc2ccc(OCCCCCCN3CCOCC3)cc2N1Cc1ccccc1,
4.6,21.6,100,O=C1CCc2ccc(OCCCN3CCOCC3)cc2N1CCc1ccccc1,
37.4,4.3,161,CN1CCN(CCCOc2ccc3c(c2)N(Cc2ccccc2)C(=O)CC3)CC1,
,,49.2,Cc1ccccc1NC(=N)Nc1ccccc1C [DITOLYLGUANIDINE],
18.3,98.2,1800,O=C1CCN(CCCOc2ccc3c(c2)N(Cc2ccccc2)C(=O)CC3)CC1,
6.1,66.7,409,CC1CCN(CCCOc2ccc3c(c2)NC(=O)CC3)CC1,
8.8,60.2,530,O=C1CCc2ccc(OCCCCN3CCOCC3)cc2N1Cc1ccccc1,
20.4,88.4,1810,O=C1CCc2ccc(OCCCCCN3CCOCC3)cc2N1Cc1ccccc1,
7.7,40.2,311,CC1CCN(CCCOc2ccc3c(c2)N(C)C(=O)CC3)CC1,
2.4,83.2,205,CN(C)CCCOc1ccc2c(c1)N(Cc1ccccc1)C(=O)CC2,
,,36.4,O=C(CCCN1CCC(O)(c2ccc(Cl)cc2)CC1)c1ccc(F)cc1 [HALOPERIDOL],

Ratio Ki (Cavia porcellus),Ki [3] [nM],Ki [4] [nM],Structure (SMILES),other results
,195,> 2000,O=C1CCc2cc(OCCCCN3CCOCC3)ccc2N1CCc1ccccc1,
10.4,34.3,357,CN1C(=O)CCc2ccc(OCCCN3CCCCC3)cc21,
6.1,70.7,430,O=C1CCc2cc(OCCCCCN3CCOCC3)ccc2N1Cc1ccccc1,
1.4,792,1120,O=C1CCc2cc(OCCCN3CCOCC3)ccc2N1Cc1ccccc1,
2.5,39.4,97.2,CCN(CC)CCCOc1ccc2c(c1)N(Cc1ccccc1)C(=O)CC2,
290,1.1,319,CC1CCN(CCCOc2ccc3c(c2)N(Cc2ccccc2)C(=O)CC3)CC1,
26.8,44.8,1200,O=C1CCc2ccc(OCCCCN3CCOCC3)cc2N1CCc1ccccc1,
11.7,22.2,260,O=C1CCc2cc(OCCCCN3CCOCC3)ccc2N1Cc1ccccc1,
23.1,23.8,550,O=C1CCc2ccc(OCCCN3CCCC3)cc2N1Cc1ccccc1,
360,1.84,662,O=C1CCc2ccc(OCCCN3CCCCC3)cc2N1Cc1ccccc1,
3.2,89.1,288,O=C1CCc2ccc(OCCCN3CCCCC3)cc2N1,
,> 2000,> 2000,O=C1CCc2cc(OCCN3CCOCC3)ccc2N1Cc1ccccc1,
,> 2000,> 2000,O=C1CCc2ccc(OCCN3CCOCC3)cc2N1Cc1ccccc1,
31.8,14.8,471,O=C1CCc2ccc(OCCCN3CCOCC3)cc2N1Cc1ccccc1,
,341,> 2000,O=C1CCc2ccc(OCCCN3CCN(c4ccccc4)CC3)cc2N1Cc1ccccc1,

Structure (SMILES),Ratio Ki (Cavia porcellus),Ki [3] [nM],Ki [4] [nM],other results
Cc1cc(OCCN2CCOCC2)nn1-c1ccc2ccccc2c1,> 190,10.5,> 2000,Time (Mus musculus [1]): 27.34 s; Time (Mus musculus [2]): 8.63 s
O=C1CCc2ccc(OCCCN3CCCCC3)cc2N1Cc1ccc(F)cc1,1070,1.22,1300,Time (Mus musculus [1]): 36.13 s; Ratio Ki [6]: 0.86; inhibition in vivo at 80 mg/kg (Mus musculus [7]; route intraperitoneal): 87.7%; ED50 (Mus musculus [8]): 49.4 mg/kg; inhibition (Mus musculus [8]): Dose-dependent effect; Time (Mus musculus [2]): 12.08 s; ED50 (Mus musculus [9]): 50.5 mg/kg; inhibition (Mus musculus [9]): Dose-dependent effect; inhibition in vivo at 40 mg/kg (Mus musculus [10]; route intraperitoneal): 33.4%; inhibition in vivo at 40 mg/kg (Mus musculus [11]; route intraperitoneal): 30.5%; inhibition in vivo at 160 mg/kg (Mus musculus [12]; route intraperitoneal): 98.2%; inhibition in vivo at 80 mg/kg (Mus musculus [13]; route intraperitoneal): 84.8%; inhibition in vivo at 160 mg/kg (Mus musculus [14]; route intraperitoneal): 97.6%
CC1CCN(CCCOc2ccc3c(c2)N(Cc2ccc(F)cc2)C(=O)CC3)CC1,1250,0.77,960,Time (Mus musculus [1]): 89.75 s; Ratio Ki [6]: 0.91; inhibition (Mus musculus [7]): Active; Time (Mus musculus [2]): 34.82 s; inhibition (Mus musculus [10]): Active; inhibition (Mus musculus [11]): Active; inhibition (Mus musculus [12]): Active; inhibition (Mus musculus [13]): Active; inhibition (Mus musculus [14]): Active

# From ChEMBL document CHEMBL3232762, “Synthesis and biological evaluation of a novel sigma-1 receptor antagonist based on 3,4-dihydro-2(1H)-quinolinone scaffold as a potential analgesic” (Eur J Med Chem, 2014)
